{
  "source": "ChEMBL document CHEMBL3804799",
  "about": "“Synthesis and Biological Evaluation of Novel σ1 Receptor Ligands for Treating Neuropathic Pain: 6-Hydroxypyridazinones” (J Med Chem, 2016)",
  "key": {"[1]": {"target": "Sodium channel protein type 9 subunit alpha (Homo sapiens) (UniProt Q15858)", "sequence (Q15858 whole entry, looked up)": "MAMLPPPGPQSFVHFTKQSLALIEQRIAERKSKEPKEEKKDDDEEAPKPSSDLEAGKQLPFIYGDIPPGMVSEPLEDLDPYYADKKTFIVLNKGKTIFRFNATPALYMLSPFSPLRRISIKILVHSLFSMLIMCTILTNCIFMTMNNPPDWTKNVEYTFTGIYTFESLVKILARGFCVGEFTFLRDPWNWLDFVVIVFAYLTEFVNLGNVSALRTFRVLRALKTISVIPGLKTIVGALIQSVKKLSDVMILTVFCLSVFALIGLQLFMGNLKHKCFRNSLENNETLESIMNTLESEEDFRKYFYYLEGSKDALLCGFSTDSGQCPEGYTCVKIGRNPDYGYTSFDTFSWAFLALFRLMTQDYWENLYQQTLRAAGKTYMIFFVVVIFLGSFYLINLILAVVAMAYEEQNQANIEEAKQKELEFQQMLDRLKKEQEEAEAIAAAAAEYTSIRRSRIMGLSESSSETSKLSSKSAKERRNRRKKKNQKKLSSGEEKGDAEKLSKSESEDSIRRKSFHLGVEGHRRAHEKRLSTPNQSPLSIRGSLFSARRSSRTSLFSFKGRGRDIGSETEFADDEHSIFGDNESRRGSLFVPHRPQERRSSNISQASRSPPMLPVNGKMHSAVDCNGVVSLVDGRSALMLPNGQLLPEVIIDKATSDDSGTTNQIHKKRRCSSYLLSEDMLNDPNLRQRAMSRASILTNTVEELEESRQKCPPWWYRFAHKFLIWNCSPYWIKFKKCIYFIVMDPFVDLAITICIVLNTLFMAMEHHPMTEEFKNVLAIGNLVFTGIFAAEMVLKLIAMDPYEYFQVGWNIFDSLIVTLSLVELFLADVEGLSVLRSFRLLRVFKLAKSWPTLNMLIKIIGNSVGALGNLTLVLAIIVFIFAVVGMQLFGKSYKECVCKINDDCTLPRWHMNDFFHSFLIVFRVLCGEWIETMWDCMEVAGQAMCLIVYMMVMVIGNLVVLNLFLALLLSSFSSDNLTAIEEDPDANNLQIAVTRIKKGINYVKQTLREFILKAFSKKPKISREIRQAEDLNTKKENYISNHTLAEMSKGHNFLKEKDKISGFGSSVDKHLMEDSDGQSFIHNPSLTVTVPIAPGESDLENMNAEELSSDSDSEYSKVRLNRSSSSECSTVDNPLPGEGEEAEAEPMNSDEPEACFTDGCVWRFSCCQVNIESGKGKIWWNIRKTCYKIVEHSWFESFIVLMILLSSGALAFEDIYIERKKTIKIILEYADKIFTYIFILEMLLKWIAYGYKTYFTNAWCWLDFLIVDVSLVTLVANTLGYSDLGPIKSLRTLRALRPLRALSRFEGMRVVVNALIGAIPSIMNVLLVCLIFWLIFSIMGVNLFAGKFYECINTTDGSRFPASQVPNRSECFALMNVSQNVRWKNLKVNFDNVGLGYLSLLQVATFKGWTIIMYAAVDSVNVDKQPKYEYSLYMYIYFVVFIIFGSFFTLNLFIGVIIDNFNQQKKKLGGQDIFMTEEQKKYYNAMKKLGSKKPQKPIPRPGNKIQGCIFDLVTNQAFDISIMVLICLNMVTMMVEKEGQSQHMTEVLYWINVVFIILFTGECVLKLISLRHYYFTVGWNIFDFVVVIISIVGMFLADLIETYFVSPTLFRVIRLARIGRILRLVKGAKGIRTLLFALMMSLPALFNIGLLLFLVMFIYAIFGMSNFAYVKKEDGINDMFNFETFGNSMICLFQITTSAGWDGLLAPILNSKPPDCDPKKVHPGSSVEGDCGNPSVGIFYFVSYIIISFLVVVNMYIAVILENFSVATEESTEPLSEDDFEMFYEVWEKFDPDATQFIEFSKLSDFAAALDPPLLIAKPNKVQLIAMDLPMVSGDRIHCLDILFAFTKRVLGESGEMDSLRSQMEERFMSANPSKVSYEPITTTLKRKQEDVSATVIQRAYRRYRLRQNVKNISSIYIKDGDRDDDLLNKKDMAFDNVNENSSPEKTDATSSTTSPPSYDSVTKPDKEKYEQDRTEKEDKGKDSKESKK", "assay": "Inhibition of human Nav 1.7 expressed in HEK293 cells at 1 uM by electrophysiological assay", "format": "cell-based"}, "[2]": {"assay": "Displacement of [3H]-DTG from Sigma2 receptor in Dunkin Hartley guinea pig brain membrane after 120 mins by liquid scintillation counting analysis in presence of sigma1 blocker (+)-SKF-10047", "parameters": "species or system Cavia porcellus", "how_it_was_run": "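Guinea pig brain P2 membranes incubated with 3 nM [³H]-DTG plus 400 nM (+)-SKF-10047 to block σ1 sites, Tris-HCl pH 8.0, 25 °C for 120 min; nonspecific binding with DTG. Filtration on PEI-presoaked GF/B filters, scintillation counting. […] At least three experiments.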"}, "[3]": {"target": "Mu-type opioid receptor (Homo sapiens) (UniProt P35372)", "sequence (P35372 whole entry)": "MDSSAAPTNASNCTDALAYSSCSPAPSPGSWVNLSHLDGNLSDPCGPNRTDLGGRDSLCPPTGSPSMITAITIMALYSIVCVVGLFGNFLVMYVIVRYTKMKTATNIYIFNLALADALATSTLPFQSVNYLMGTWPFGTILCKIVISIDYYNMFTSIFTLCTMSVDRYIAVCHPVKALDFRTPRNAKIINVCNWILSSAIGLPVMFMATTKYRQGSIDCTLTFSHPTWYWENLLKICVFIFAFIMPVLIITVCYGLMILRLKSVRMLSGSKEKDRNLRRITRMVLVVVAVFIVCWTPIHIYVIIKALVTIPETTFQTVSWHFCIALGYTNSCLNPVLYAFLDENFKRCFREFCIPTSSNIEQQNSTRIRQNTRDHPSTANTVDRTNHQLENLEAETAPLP", "assay": "Displacement of [3H]-diprenorphine from human mu-opiod receptor expressed in CHO cells at 1 uM after 150 mins by liquid scintillation counting analysis", "format": "cell-based"}, "[4]": {"target": "Histamine H3 receptor (Rattus norvegicus) (UniProt Q9QYN8)", "sequence (Q9QYN8 whole entry)": "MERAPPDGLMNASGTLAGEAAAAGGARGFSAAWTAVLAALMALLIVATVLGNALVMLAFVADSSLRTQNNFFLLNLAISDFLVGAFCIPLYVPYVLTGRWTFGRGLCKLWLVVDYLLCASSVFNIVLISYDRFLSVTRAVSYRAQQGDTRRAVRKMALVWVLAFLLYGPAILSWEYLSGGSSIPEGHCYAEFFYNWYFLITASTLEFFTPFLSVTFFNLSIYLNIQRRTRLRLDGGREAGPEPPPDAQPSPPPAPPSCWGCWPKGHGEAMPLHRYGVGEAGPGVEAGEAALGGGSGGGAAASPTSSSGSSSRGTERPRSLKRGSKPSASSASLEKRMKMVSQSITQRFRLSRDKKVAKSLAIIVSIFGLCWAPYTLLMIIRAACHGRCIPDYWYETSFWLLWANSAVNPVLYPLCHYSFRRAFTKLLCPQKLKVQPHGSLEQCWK", "assay": "Displacement of [3H]-N-alpha-methylhistamine from H3 receptor in rat cerebral cortex at 1 uM after 30 mins by liquid scintillation counting analysis", "format": "tissue-based"}, "[5]": {"assay": "Acute toxicity in po dosed Kun Ming mouse assessed as mortality after 24 hrs", "format": "organism-based", "conditions": "in vivo", "how_it_was_run": "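Mice, 10 per group, given a single oral dose (10 mL/kg) of 0.5% methylcellulose vehicle or test compound at 200, 500, 1000, 1500 or 2000 mg/kg. Survivors were counted 24 h after dosing and percent mortality per group was calculated. LD50 was derived by statistical analysis.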"}, "[6]": {"assay": "Half life in Sprague-Dawley rat at 80 mg/kg, po administered through gavage by LC-MS/MS analysis", "format": "ADME, organism-based", "conditions": "in vivo", "how_it_was_run": "(§1)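 SD rats, n = 3/group. Dosing was either 5 mg/kg iv via tail vein in saline or 80 mg/kg by oral gavage as a suspension in 0.5% methylcellulose. Serial tail-vein blood was drawn into heparinized tubes at 0.5, 1, 2, 3, 4, 5, 6, 8 and 24 h. Plasma was separated, proteins precipitated with acetonitrile, and samples analysed by LC/MS.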"}, "[7]": {"target": "Sodium-dependent serotonin transporter (Rattus norvegicus) (UniProt P31652)", "sequence (P31652 whole entry)": "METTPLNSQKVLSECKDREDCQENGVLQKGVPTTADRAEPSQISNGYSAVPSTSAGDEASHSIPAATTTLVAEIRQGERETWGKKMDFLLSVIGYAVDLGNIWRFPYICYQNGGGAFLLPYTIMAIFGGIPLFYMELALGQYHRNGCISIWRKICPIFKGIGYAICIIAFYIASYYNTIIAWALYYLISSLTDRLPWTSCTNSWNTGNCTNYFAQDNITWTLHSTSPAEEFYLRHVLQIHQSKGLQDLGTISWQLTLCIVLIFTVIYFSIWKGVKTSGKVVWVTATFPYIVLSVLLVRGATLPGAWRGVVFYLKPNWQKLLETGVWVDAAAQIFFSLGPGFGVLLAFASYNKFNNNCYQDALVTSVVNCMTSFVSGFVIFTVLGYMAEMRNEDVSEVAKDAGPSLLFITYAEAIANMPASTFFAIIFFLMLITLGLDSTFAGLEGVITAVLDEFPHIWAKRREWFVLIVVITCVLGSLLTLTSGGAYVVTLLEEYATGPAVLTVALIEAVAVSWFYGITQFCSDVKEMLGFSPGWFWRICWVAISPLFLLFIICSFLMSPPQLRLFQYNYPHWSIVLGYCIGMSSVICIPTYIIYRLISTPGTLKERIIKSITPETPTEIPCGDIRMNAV", "assay": "Inhibition of 5HT transporter in rat cerebral cortex assessed as [3H]-paroxetine uptake at 1 uM after 10 mins by liquid scintillation counting analysis", "format": "tissue-based"}, "Mus musculus [8]": {"test_system": "Mus musculus", "assay": "Antiallodynic activity in ig dosed Kun Ming mouse assessed as inhibition of formalin-induced pain in delayed pain response phase administered 15 mins prior to formalin challenge measured after 15 to 45 mins post formalin dosing", "format": "functional", "how_it_was_run": "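Mice received 20 μL of 2.5% formalin (0.92% formaldehyde) in the dorsal right hind paw. Time spent licking or biting the paw was scored at 0–5 min (phase I) and 15–45 min (phase II), with a mirror behind the glass cylinder. Vehicle was 30% PEG 400 at 10 mL/kg, given 15 min before formalin. n = 10–12 per group. % antinociception = (LT_V − LT_D)/LT_V × 100.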"}, "[9]": {"assay": "Half life in Sprague-Dawley rat at 5 mg/kg, iv by LC-MS/MS analysis", "format": "ADME, organism-based", "conditions": "in vivo", "how_it_was_run": "as §1"}, "Mus musculus [10]": {"test_system": "Mus musculus", "assay": "Toxicity in Kun Ming mouse assessed as impair in motor coordination at 40 to 160 mg/kg, ig measured after 30 to 120 mins by rotarod test", "format": "organism-based", "conditions": "in vivo, po", "how_it_was_run": "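Mice were pre-trained; any that could not stay 300 s on the rod at 10 rpm were excluded. Latency to fall from the rod rotating at 10 rpm was recorded 30, 60, 90 and 120 min after intragastric dosing. 8–10 mice per group.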"}, "[11]": {"target": "Cannabinoid receptor 1 (Homo sapiens) (UniProt P21554)", "sequence (P21554 whole entry)": "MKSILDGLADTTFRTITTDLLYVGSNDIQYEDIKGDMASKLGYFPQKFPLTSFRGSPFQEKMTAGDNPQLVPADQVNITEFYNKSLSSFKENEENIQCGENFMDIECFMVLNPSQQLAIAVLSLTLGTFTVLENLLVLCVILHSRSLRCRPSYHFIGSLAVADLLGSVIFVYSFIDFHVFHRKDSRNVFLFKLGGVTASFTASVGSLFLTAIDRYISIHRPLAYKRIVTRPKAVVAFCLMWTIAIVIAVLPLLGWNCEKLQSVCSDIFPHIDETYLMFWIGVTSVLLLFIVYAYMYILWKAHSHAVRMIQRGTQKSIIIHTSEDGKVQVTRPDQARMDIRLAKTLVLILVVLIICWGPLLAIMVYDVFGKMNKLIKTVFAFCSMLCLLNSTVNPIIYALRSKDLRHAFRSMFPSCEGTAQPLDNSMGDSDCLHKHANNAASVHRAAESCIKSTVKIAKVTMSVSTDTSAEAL", "assay": "Displacement of [3H]-CP-55940 from human CB1 receptor expressed in CHO cells at 1 uM after 90 mins by liquid scintillation counting analysis", "format": "cell-based"}, "[12]": {"assay": "Cmax in Sprague-Dawley rat at 80 mg/kg, po administered through gavage by LC-MS/MS analysis", "format": "ADME, organism-based", "parameters": "dose 80 mg/kg, route oral", "conditions": "in vivo", "how_it_was_run": "as §1"}},
  "data": [
    {"smiles": "O=c1ccc(OCCCN2CCCCC2)nn1-c1ccc(Cl)c(Cl)c1", "values": [
      {"measurement": "inhibition", "setting": "[1]", "value": "< 50", "unit": "%"},
      {"measurement": "Ki", "setting": "[2]", "value": 1910, "unit": "nM"},
      {"measurement": "inhibition", "setting": "[3]", "value": "< 50", "unit": "%"},
      {"measurement": "inhibition", "setting": "[4]", "value": "< 50", "unit": "%"},
      {"measurement": "LD50 at 24 h", "setting": "[5]", "value": "> 2000", "unit": "mg/kg"},
      {"measurement": "half-life", "setting": "[6]", "value": 2.88, "unit": "h"},
      {"measurement": "inhibition", "setting": "[7]", "value": "< 50", "unit": "%"},
      {"measurement": "Activity", "setting": "Mus musculus [8]", "value": "Dose-dependent effect"},
      {"measurement": "ED50", "setting": "Mus musculus [8]; po", "value": 49, "unit": "mg/kg"},
      {"measurement": "half-life", "setting": "[9]", "value": 1.39, "unit": "h"},
      {"measurement": "Activity", "setting": "Mus musculus [10]", "value": "Non-toxic"},
      {"measurement": "inhibition", "setting": "[11]", "value": "< 50", "unit": "%"},
      {"measurement": "Cmax", "setting": "[12]", "value": 2920, "unit": "ng/mL"}
    ]}
  ]
}
